Data taken from ChEMBL document CHEMBL3112463, “Synthesis and biological activity of polyalthenol and pentacyclindole analogues” (2014).
Values after ≈ are worked out from the molar mass of the structure shown.

Legend:
Type in all cases: functional
T47D = assay: Antiproliferative activity against human T47D cells assessed as growth inhibition after 48 hrs by SRB assay
Method in brief: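 T-47D cells grown at 37 °C, 5% CO₂ in serum- and 2 mM L-glutamine-containing medium. Trypsinized, viability >97% by trypan blue, seeded at 15,000 cells/well. Compounds added day 1 in triplicate dilutions (DMSO vehicle 0.25% v/v as control) for 48 h. Cold 50% TCA fixation 60 min at 4 °C, SRB read at 492 nm with blank correction.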

WiDr = assay: Antiproliferative activity against human WiDr cells assessed as growth inhibition after 48 hrs by SRB assay
Method in brief: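 WiDr cells seeded at 20,000 cells/well after trypsinization into antibiotic-containing medium (trypan blue viability >97%). Culture at 37 °C, 5% CO₂ with foetal calf serum and 2 mM L-glutamine. Exposure to triplicate compound dilutions from DMSO stocks (0.25% v/v DMSO control) started day 1, lasting 48 h. Fixed with ice-cold 50% TCA, 60 min at 4 °C, then SRB, OD 492 nm background-subtracted.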

[1] = Antiproliferative activity against human HBL100 cells assessed as growth inhibition after 48 hrs by SRB assay; details: HBL-100, 48 h
Method in brief: (§1)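 Cells maintained at 37 °C, 5% CO₂ in medium with foetal calf serum and 2 mM L-glutamine. Trypsinized into antibiotic medium, >97% viable by trypan blue, plated at 10,000 cells/well. Triplicate dilutions from DMSO stocks (0.25% v/v DMSO control) added on day 1 for 48 h. TCA fixation (50%, 4 °C, 60 min), SRB stain, OD 492 nm corrected for medium-only blank.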

Staphylococcus aureus = assay: Antimicrobial activity against Staphylococcus aureus ATCC 29213 after 24 hrs by broth microdilution method; details: ATCC 29213, 24 h
Method in brief: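 Bacteria grown on nutrient agar at 35–37 °C for 24 h, then suspended in normal saline to approx. […] by matching to 0.5 McFarland standard. Broth microdilution in Mueller Hinton broth with growth and sterility controls, compounds first dissolved in DMSO.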

SW1573 = assay: Antiproliferative activity against human SW1573 cells assessed as growth inhibition after 48 hrs by SRB assay; details: SW1573, 48 h; method in brief: as §1
HeLa = assay: Antiproliferative activity against human HeLa cells assessed as growth inhibition after 48 hrs by SRB assay; method in brief: as §1
A549 = assay: Antiproliferative activity against human A549 cells assessed as growth inhibition after 48 hrs by SRB assay; details: A549, 48 h
Method in brief: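 Cells kept in medium with foetal calf serum and 2 mM L-glutamine at 37 °C, 5% CO₂. Trypsinized, resuspended in penicillin/streptomycin medium, >97% trypan blue viability, seeded at 10,000 cells/well. Compounds from DMSO stocks (0.25% v/v DMSO control), triplicate dilutions, added day 1 for 48 h. Fixed with cold 50% TCA for 60 min at 4 °C, then SRB staining, OD 492 nm, background corrected.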

| Structure (SMILES) | GI50 (T47D) [µM] | MIC (Staphylococcus aureus) [µM] | GI50 (SW1573) [µM] | GI50 (HeLa) [µM] | GI50 (A549) [µM] | GI50 (WiDr) [µM] | GI50 [1] [µM] |
| --- | --- | --- | --- | --- | --- | --- | --- |
| COC(=O)[C@@]1(C)CCC=C2[C@@H]1CC[C@@H](C)[C@]2(C)Cc1c(C=O)[nH]c2ccccc12 | 17 | 50 (≈ 19.7 µg/mL) | 7.9 | 4.4 | 45 | 20 | 7.5 |
| COC(=O)[C@@]1(C)CC[C@@H]2C3=C1CC[C@@H](C)[C@]3(C)Cc1c2[nH]c2ccc(Br)cc12 | 21 | – | 12 | 14 | 17 | 22 | 16 |
| COC(=O)[C@@]1(C)CCC=C2[C@@H]1CC[C@@H](C)[C@]2(C)Cc1c[nH]c2c(Br)cccc12 | 24 | – | 14 | 13 | 22 | 32 | 18 |
| COC(=O)[C@@]1(C)CCC=C2[C@@H]1CC[C@@H](C)[C@]2(C)Cc1c(C)[nH]c2c(Cl)cccc12 | 27 | – | 19 | 17 | 20 | 29 | 22 |

More lines, main results first:

| GI50 (T47D) [µM] | MIC (Staphylococcus aureus) [µM] | GI50 (SW1573) [µM] | GI50 (HeLa) [µM] | GI50 (A549) [µM] | Structure (SMILES) | GI50 (WiDr) [µM] | GI50 [1] [µM] |
| --- | --- | --- | --- | --- | --- | --- | --- |
| 20 | – | 15 | 14 | 17 | COC(=O)[C@@]1(C)CCC=C2[C@@H]1CC[C@@H](C)[C@]2(C)Cc1c[nH]c2ccc(C)cc12 | 22 | 18 |
| 15 | – | 14 | 11 | 15 | COC(=O)[C@@]1(C)CCC=C2[C@@H]1CC[C@@H](C)[C@]2(C)Cc1c[nH]c2ccc(C(F)(F)F)cc12 | 18 | 15 |
| 4.2 | – | 7.3 | 3.6 | 5 | COC(=O)[C@@]1(C)CCC=C2[C@@H]1CC[C@@H](C)[C@]2(C)Cc1c[nH]c2ccccc12 | 8.7 | 4.5 |
